Results as given in ChEMBL document CHEMBL3351636, “Synthesis and biological evaluation of sophoridinol derivatives as a novel family of potential anticancer agents” (ACS Med Chem Lett, 2014).
Calls of active or inactive are those of the source. No cut-off for these calls is given here.

Columns and labels:
[1] = test system: HepG2; experiment: Cytotoxicity against human HepG2 cells after 48 hrs by MTT assay; assay type: functional, cell-based; conditions: HepG2, 48 h
[2] = test system: MCF7; experiment: Cytotoxicity against human MCF7 cells after 48 hrs by MTT assay; assay type: functional, cell-based; conditions: MCF7, 48 h
[3] = test system: MCF7; experiment: Cytotoxicity against adriamycin-resistant human MCF7 cells after 48 hrs by MTT assay; assay type: functional, cell-based; conditions: MCF7, 48 h
[4] = test system: HepG2; experiment: Cell cycle arrest in human HepG2 cells assessed as accumulation at G0/G1 phase at 1.25 to 5 ug/ml after 24 hrs using propidium iodide by flow cytometry; assay type: functional, cell-based
In short: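 HepG2 cells incubated 24 h with compound at 1.25, 2.5 and 5.0 μg/mL or left untreated (control); cell cycle distribution read by flow cytometry; significance versus untreated control given as P < 0.05 / P < 0.01.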

[5] = Tmax in Sprague-Dawley rat at 25 mg/kg, po as single dose; assay type: ADME, organism-based; set-up: dose 25 mg/kg, route oral; conditions: in vivo
In short: (§1)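 Adult male Sprague–Dawley rats (n = 3) received a single oral dose of 25 mg/kg. Nine blood samples were drawn over 24 h to build a plasma concentration–time curve. Parameters were derived by noncompartmental analysis and reported as mean ± deviation.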

[6] = Cmax in Sprague-Dawley rat at 25 mg/kg, po as single dose; assay type: ADME, organism-based; set-up: dose 25 mg/kg, route oral; conditions: in vivo; in short: as §1
[7] = AUC (0 to t) in Sprague-Dawley rat at 25 mg/kg, po as single dose; assay type: ADME, organism-based; set-up: dose 25 mg/kg, route oral; conditions: plasma; in short: as §1
[8] = AUC (0 to infinity) in Sprague-Dawley rat at 25 mg/kg, po as single dose; assay type: ADME, organism-based; set-up: time infinity, dose 25 mg/kg, route oral; conditions: plasma; in short: as §1
[9] = Mean residence time in Sprague-Dawley rat at 25 mg/kg, po as single dose; assay type: ADME, organism-based; set-up: dose 25 mg/kg, route oral; conditions: in vivo; in short: as §1
[10] = Half life in Sprague-Dawley rat at 25 mg/kg, po as single dose; assay type: ADME, organism-based; set-up: dose 25 mg/kg, route oral; conditions: in vivo; in short: as §1

SMILES	IC50 [1] [µM]	also measured
COC(=O)CCC[C@@H]1[C@H]2CCCN3CCC[C@H](CN1Cc1ccc(OC)c(OC)c1)[C@@H]23	> 40	
CCOc1ccc(CN2C[C@H]3CCCN4CCC[C@@H]([C@H]34)[C@H]2CCCCO)cc1OC	> 40	
COc1cc(CN2C[C@H]3CCCN4CCC[C@@H]([C@H]34)[C@H]2CCCC(=O)O)cc(OC)c1OC	> 40	
COc1ccc(CN2C[C@H]3CCCN4CCC[C@@H]([C@H]34)[C@H]2CCCCO)c(Cl)c1OC	15.7	
O=C(O)CCC[C@@H]1[C@H]2CCCN3CCC[C@H](CN1Cc1ccc4ccccc4c1)[C@@H]23	> 40	
OCCCC[C@@H]1[C@H]2CCCN3CCC[C@H](CN1Cc1c4ccccc4cc4ccccc14)[C@@H]23	3.1	IC50 [2]: 5.63 µM; IC50 [3]: 5.94 µM; Activity [4]: Active; Tmax [5]: 4.6 h; Cmax [6]: 3.4 µM; AUC(0-t) [7]: 10.3 µM·h; AUC(0-inf) [8]: 10.5 µM·h; MRT [9]: 5.4 h; half-life [10]: 12.7 h
COC(=O)CCC[C@@H]1[C@H]2CCCN3CCC[C@H](CN1Cc1ccccc1OC)[C@@H]23	10.3	
CCC(O)(CC)CCC[C@@H]1[C@H]2CCCN3CCC[C@H](CN1Cc1c4ccccc4cc4ccccc14)[C@@H]23	2.7	
COC(=O)CCC[C@@H]1[C@H]2CCCN3CCC[C@H](CN1Cc1ccc(OC)c(OC)c1Cl)[C@@H]23	8.4	
O=C(O)CCC[C@@H]1[C@H]2CCCN3CCC[C@H](CN1Cc1cccc4ccccc14)[C@@H]23	> 40	
COc1ccccc1CN1C[C@H]2CCCN3CCC[C@@H]([C@H]23)[C@H]1CCCC(=O)O	> 40	
Fc1ccc(C(=CCC[C@@H]2[C@H]3CCCN4CCC[C@H](CN2Cc2c5ccccc5cc5ccccc25)[C@@H]34)c2ccc(F)cc2)cc1	5.3	
COC(=O)CCC[C@@H]1[C@H]2CCCN3CCC[C@H](CN1Cc1c4ccccc4cc4ccccc14)[C@@H]23	4.3	
OCCCC[C@@H]1[C@H]2CCCN3CCC[C@H](CN1Cc1ccc4ccccc4c1)[C@@H]23	7.9	
CC(=O)O[C@H]1C(=O)[C@@]2(C)[C@H]([C@H](OC(=O)c3ccccc3)[C@]3(O)C[C@H](OC(=O)[C@H](O)[C@@H](NC(=O)c4ccccc4)c4ccccc4)C(C)=C1C3(C)C)[C@]1(OC(C)=O)CO[C@@H]1C[C@@H]2O [PACLITAXEL]	15.6	
OCCCC[C@@H]1[C@H]2CCCN3CCC[C@H](CN1Cc1cccc4ccccc14)[C@@H]23	6.8	IC50 [2]: 9.07 µM; IC50 [3]: 9.51 µM
COC(=O)CCC[C@@H]1[C@H]2CCCN3CCC[C@H](CN1Cc1ccc4ccccc4c1)[C@@H]23	5.8	
COc1cccc(CN2C[C@H]3CCCN4CCC[C@@H]([C@H]34)[C@H]2CCCCO)c1Cl	23.6	
COc1cc(CN2C[C@H]3CCCN4CCC[C@@H]([C@H]34)[C@H]2CCCCO)cc(OC)c1OC	> 40	
COC(=O)CCC[C@@H]1[C@H]2CCCN3CCC[C@H](CN1Cc1ccc(OC)cc1)[C@@H]23	10.7	
COc1ccc(CN2C[C@H]3CCCN4CCC[C@@H]([C@H]34)[C@H]2CCCCO)cc1	> 40	
COC(=O)CCC[C@@H]1[C@H]2CCCN3CCC[C@H](CN1Cc1cccc(OC)c1)[C@@H]23	10.7	
CC(C)(O)CCC[C@@H]1[C@H]2CCCN3CCC[C@H](CN1Cc1c4ccccc4cc4ccccc14)[C@@H]23	2.1	
O=C(CCC[C@@H]1[C@H]2CCCN3CCC[C@H](CN1Cc1c4ccccc4cc4ccccc14)[C@@H]23)c1ccc(Cl)cc1	2	
COc1ccccc1CN1C[C@H]2CCCN3CCC[C@@H]([C@H]23)[C@H]1CCCCO	34.6	
COC(=O)CCC[C@@H]1[C@H]2CCCN3CCC[C@H](CN1Cc1cccc4ccccc14)[C@@H]23	3.3	
O=C1CCC[C@@H]2[C@H]3CCCN4CCC[C@H](CN12)[C@@H]34 [SOPHORIDINE]	> 80	Activity [4]: Active
COc1cccc(CN2C[C@H]3CCCN4CCC[C@@H]([C@H]34)[C@H]2CCCC(=O)O)c1OC	> 40	
COC(=O)CCC[C@@H]1[C@H]2CCCN3CCC[C@H](CN1Cc1cc(OC)c(OC)c(OC)c1)[C@@H]23	> 40	
